Assay results collected from several papers.
Compare with care: the assays were run in different laboratories.
Mode: inhibitor
CYP2C8: Cytochrome P450 2C8 (CYP2C8, Homo sapiens, UniProt P10632)
CYP2C9: Cytochrome P450 2C9 (CYP2C9, Homo sapiens, UniProt P11712)
DPP4: Dipeptidyl peptidase 4 (DPP4, Homo sapiens, UniProt P27487)

With `Cn1nc2c(=O)n(C3CC3)ccc2c1[C@](O)(c1cnc(C(F)(F)F)c(Cl)c1)C(F)(F)F` the IC50 was greater than 20 µM (CYP2C8; enzyme activity; human, liver microsomes; pH 7.4).
For `N#C[C@@]12C[C@@H]1[C@@H](n1cnc3c(N[C@@H](C4CCC4)C4CC4)nc(I)nc31)[C@H](O)[C@@H]2O`, the IC50 was 8.64 µM (CYP2C9; enzyme activity).
With `CN(C)c1ncnc2c1ncn2[C@@H]1O[C@H](CCl)[C@@H](NC(=O)[C@@H](CSC(c2ccccc2)c2ccccc2)NC(=O)OC(C)(C)C)[C@H]1O` the IC50 was greater than 100 µM (Aminopeptidase N (ANPEP, Homo sapiens, UniProt P15144); enzyme activity, fluorescence).
For `CC[C@@](N)(c1cnc(C(F)(F)F)c(Cl)c1)c1c2ncn(C3CC3)c(=O)c2nn1C`, the IC50 was greater than 20 µM (CYP2C9; enzyme activity; human, liver microsomes; pH 7.4).
With `Cn1c(=O)cc(N2CCC(N)CC2)n(Cc2nc3ccccc3c(=O)n2-c2ccccc2)c1=O` the IC50 was greater than 100 µM (DPP4; enzyme activity).
`Cn1c(=O)c2c(ncn2C)n(C)c1=O` has an IC50 of greater than 2000 µM (SLC22A13 (Homo sapiens, UniProt Q9Y226); transporter uptake, radiometric; oocytes).
`CC(=O)N[C@H]1Cc2ccc(cc2)OC/C=C/C[C@@H](C(=O)N[C@@H](CCCNC(=N)N)C(=O)c2nc3ccccc3s2)NC(=O)[C@H](CC(C)C)NC1=O` gave an IC50 of 0.053 µM (Hepatocyte growth factor activator serine protease (Homo sapiens, UniProt Q04756); enzyme activity, fluorescence; with preincubation).
The IC50 of `Cc1ccc(-n2c(Cn3c(N4CCC(N)CC4)cc(=O)n(C)c3=O)nc3ccccc3c2=O)cc1` is reported as greater than 100 µM (DPP4; enzyme activity).
With `CC1(CN)CCN(c2cnc3c(Sc4ccncc4Cl)n[nH]c3n2)CC1` the IC50 was greater than 100 µM (Tyrosine-protein phosphatase non-receptor type 6 (PTPN6, Homo sapiens, UniProt P29350); enzyme activity).
The IC50 of `Cn1nc2c(=O)n(C3CC3)cnc2c1[C@](O)(c1cnc(C(F)(F)F)c(Cl)c1)C(F)(F)F` is reported as greater than 20 µM (CYP2C8; enzyme activity; human, liver microsomes; pH 7.4).
The IC50 of `Cn1c(=O)cc(N2CCC(N)CC2)n(Cc2nc3ccccc3c(=O)n2-c2ccc(F)cc2)c1=O` is reported as 63.4 µM (DPP4; enzyme activity).
